The whole screen tested about 360,000 compounds, of which about 950 (0.26%) were called active. This is one part of a sample in which actives are shown more often than they occur. Unmarked numbers belong to inactive results.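 How the source made its calls: active means inhibition above a per-plate limit, mean inhibition of low control wells plus 3 SD (cut at about 25% in these data); inactive means the rest.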
Target: ADP-ribosylation factor GTPase-activating protein 1 (Rattus norvegicus) (UniProt Q62848)
Assay: blockers of ARFGAP1-stimulated ARF1 GTP hydrolysis – biochemical, fluorescence polarization, GDP tracer, primary screen (AID 651572);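 further: 0% = DMSO wells with enzyme and 100% = wells lacking Arfgap1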
Settings: GDP FP detection, at 16.5 µM, stronger effect = higher value
In short: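 System: truncated rat Arfgap1 GAP domain / Benchmarks: high control wells lacking Arfgap1, low control full reaction with DMSO / Times: compound-enzyme preincubation 20 min, reaction 120 min, detection 60 min, 25 °C / Repeats: one replicate per compound / Also added: human ARF1(Δ1-17)-GTP substrate / Measured by: Tracer-displacement fluorescence polarization with EDTA stop, 620/688 nm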

Chain of ADP-ribosylation factor GTPase-activating protein 1 (Rattus norvegicus) (Q62848 1-136 limits assumed): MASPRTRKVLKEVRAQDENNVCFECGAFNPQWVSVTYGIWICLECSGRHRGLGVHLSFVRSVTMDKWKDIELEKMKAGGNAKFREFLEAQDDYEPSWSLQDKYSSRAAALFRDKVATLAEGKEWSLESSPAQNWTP

Q: `COc1ccc(/C=C2\SC(=S)N(CCCC(=O)NC3CCCC3)C2=O)cc1OC` was tested. Which inhibition did it give?
A: 25.1% (active)

Q: With `COc1ccc(NC(=O)N(C)C[C@@H]2OCCCC[C@@H](C)Oc3ccc(NC(=O)NC4CCCCC4)cc3C(=O)N([C@H](C)CO)C[C@@H]2C)cc1` as the compound, how does the inhibition read?
A: -0.56%

Q: Which inhibition does the source give for `O=c1[nH]c(-c2ccccc2)cn1C1CCN(Cc2ccc(-c3nc4ccc(F)cc4nc3-c3ccccc3)cc2)CC1` here?
A: 6.41%

Q: With `Cc1cc2c(nc1C)CCCN2C` as the compound, how does the inhibition read?
A: -0.08%

Q: `COc1ccc(NC(=O)c2ccc(C#CC(C)(C)O)cc2)cc1` was tested. Which inhibition did it give?
A: -7.91%

Q: With `O=C(Nc1ccccc1)c1cc2ccccc2[nH]1` as the compound, how does the inhibition read?
A: -4.92%

Q: Which inhibition does the source give for `Cc1ccccc1C(=O)N[C@H](C(=O)N1CCC[C@H]1C(=O)NCc1ccccc1)C(C)C` here?
A: -4.95%

Q: For `Oc1cccc2ccc(/C=C/c3ccc(Br)s3)nc12`, which inhibition is on record?
A: 9.22%

Q: How did the inhibition turn out when `S=C(NCc1cccs1)Nc1ccc(Cl)cc1` was run?
A: 28.2% (active)

Q: `CC(C)C[C@H](NC(=O)CC1CCCC1)C(=O)N1CCC[C@H]1C(=O)NCc1ccccc1` was tested. Which inhibition did it give?
A: 2.12%

Q: For `CC(=O)Nc1ccc(S(=O)(=O)Nc2nccc(/C=C/c3ccccc3F)n2)cc1`, which inhibition is on record?
A: -5.08%

Q: For `COc1cccc(CNC(=O)[C@H]2CCCN2C(=O)[C@H]2CCCN2C(=O)c2ccc(F)cc2)c1`, which inhibition is on record?
A: 2.29%

Q: How did the inhibition turn out when `COc1ccc(N2CCN(C(c3cc4ccc(C)cc4[nH]c3=O)c3nnnn3C3CCCC3)CC2)cc1` (configuration not stated) was run?
A: 7.55%

Q: How did the inhibition turn out when `Cn1c(=O)[nH]c(=O)c2c1nc(N1CCN(CCO)CC1)n2CCSc1nc2ccccc2s1` was run?
A: 38.1% (active)

Q: How did the inhibition turn out when `Cc1nc(NC(=O)C(C)(C)C)sc1[N+](=O)[O-]` was run?
A: -3.35%

Q: With `COc1ccc(-c2ccc3c(n2)CCCN3S(=O)(=O)c2ccc(C)cc2)cc1` as the compound, how does the inhibition read?
A: -4.31%

Q: With `NC(=O)c1ncn([C@@H]2O[C@H](C(=O)O)[C@@H](O)[C@H]2O)n1` as the compound, how does the inhibition read?
A: -10.5%

Q: `N#Cc1ccc(OCCCN2CCC(C(O)(c3ccccc3)c3ccccc3)CC2)c(F)c1` was tested. Which inhibition did it give?
A: -2.6%

Q: How did the inhibition turn out when `CCOc1ccc(C(=O)Nc2cccc(SC)c2)cc1` was run?
A: 2.92%

Q: `COc1ccc(NC(=O)c2ccccc2CC[N+](=O)[O-])cc1` was tested. Which inhibition did it give?
A: -2.01%

Q: Which inhibition does the source give for `N#Cc1cccc(C(=O)NCC2CCN(C(=O)C(=O)c3cc4ccccc4o3)CC2)c1` here?
A: 8.35%

Q: With `O=C(C(=O)N1CCC(CNC(=O)c2cccnc2Cl)CC1)c1cccs1` as the compound, how does the inhibition read?
A: 12.7%

Q: `Nc1nc2c(ncn2[C@@H]2O[C@H](C(=O)N[C@@H](Cc3ccccc3)C(=O)NCc3ccccc3)[C@@H](O)[C@H]2O)c(=O)[nH]1` was tested. Which inhibition did it give?
A: -1.71%

Q: With `O=C(NCc1ccc(F)cc1)C1CCC(CNc2c(N3CCOCC3)c(=O)c2=O)CC1` (configuration not stated) as the compound, how does the inhibition read?
A: 2.8%

Q: For `COC(=O)C(C(=O)OC)c1ccccc1NS(=O)(=O)c1cccc2ccccc12`, which inhibition is on record?
A: -11.2%

Q: For `C[C@H](O)[C@@H]1CN2CCc3ccc(-c4ccc5c(c4)OCO5)cc3[C@@H]2C[C@@H]1N(C)C(=O)C1CCCCC1`, which inhibition is on record?
A: -7.53%

Q: How did the inhibition turn out when `CC(C)n1c(=O)[nH]c2cc(C(=O)Nc3ccccc3)ccc21` was run?
A: 9.47%

Q: `COC(=O)[C@]12C[C@H](CC(=O)NCc3ccc(OC)c(OC)c3)C(=O)N(Cc3ccccc3)C1=C[C@H](C(C)C)O[C@@H]2C1CC1` was tested. Which inhibition did it give?
A: 1.55%

Q: With `COc1ccc(CNC(=O)C(Cc2ccccc2)n2cccc2)cc1` (configuration not stated) as the compound, how does the inhibition read?
A: 33.6% (active)

Q: For `CCOC(=O)c1ccc(Nc2cc3ccccc3c(=O)[nH]2)cc1`, which inhibition is on record?
A: 25.9% (active)

Q: How did the inhibition turn out when `CC[C@H](NC(=O)[C@H](Cc1ccccc1)NC(=O)[C@H]1O[C@@H](n2cnc3c(=O)[nH]c(N)nc32)[C@H](O)[C@@H]1O)c1ccccc1` was run?
A: 10%

Q: With `CN(C)C(=O)N1CCN(C(=O)[C@@H](Cc2ccccc2)NC(=O)[C@H]2O[C@@H](n3ccc(N)nc3=O)[C@H](O)[C@@H]2O)CC1` as the compound, how does the inhibition read?
A: 5.01%

Q: For `Cc1ccc(-n2ncc3c2ncn2nc(-c4ccco4)nc32)c(C)c1`, which inhibition is on record?
A: 44.3% (active)

Q: Which inhibition does the source give for `CCOC(=O)C1CCN(C(c2cc3cc(C)cc(C)c3[nH]c2=O)c2nnnn2C2CCCCC2)CC1` (configuration not stated) here?
A: 38.1% (active)

Q: Which inhibition does the source give for `CC1CCN(S(=O)(=O)c2ccc3[nH]c(=O)ccc3c2)CC1` here?
A: -6.93%

Q: With `CC(C)(C)n1nc(C2CC2)c(Br)c1NC(=O)c1ccccc1F` as the compound, how does the inhibition read?
A: -8.2%

Q: For `COc1ccc(C(CNC(=O)c2cccc(NS(=O)(=O)c3ccc(C)c(F)c3)c2)N2CCCC2)cc1` (configuration not stated), which inhibition is on record?
A: 16.5%

Q: With `Nc1ncnc2c1ncn2C1OC(CO)CC1O` (configuration not stated) as the compound, how does the inhibition read?
A: 3.3%

Q: For `COc1ccc(C(CNC(=O)c2ccc(S(=O)(=O)Nc3ccccc3C)cc2)N2CCOCC2)cc1` (configuration not stated), which inhibition is on record?
A: -2.87%

Q: How did the inhibition turn out when `Cc1ccc2nc(SCC(=O)Nc3cccc4ccccc34)nc(=O)n2c1` was run?
A: 8.63%

Q: Which inhibition does the source give for `COc1cccc(-c2cc(CNC(=O)[C@@H](Cc3ccccc3)NC(=O)[C@H]3O[C@@H](n4cnc(C(N)=O)n4)[C@H](O)[C@@H]3O)no2)c1` here?
A: -9.08%

Q: With `O=C(NCc1ccccc1)[C@@H]1CCCN1C(=O)[C@H]1CCCN1C(=O)c1cccc(Cl)c1` as the compound, how does the inhibition read?
A: 9.96%

Q: How did the inhibition turn out when `C=CCN=C1NC(c2cccc(C(F)(F)F)c2)C(C(=O)OC)=C(C)N1C` (configuration not stated) was run?
A: -13.8%

Q: Which inhibition does the source give for `CC(=O)C1=C(C)N(Cc2ccc(Cl)cc2)C(=S)NC1c1ccc(F)cc1` (configuration not stated) here?
A: -8.75%

Q: Which inhibition does the source give for `COc1cccc(CNC(=O)[C@H]2CCCN2C(=O)[C@H]2CCCN2C(=O)c2cc(F)cc(F)c2)c1` here?
A: 9.87%

Q: With `Cc1cc(C)c2[nH]c(=O)c(C(c3nnnn3Cc3ccc4c(c3)OCO4)N3CCCC3)cc2c1` (configuration not stated) as the compound, how does the inhibition read?
A: 6.09%

Q: How did the inhibition turn out when `CCCCCCCCN1C(=O)[C@@H](CC(=O)NCc2ccccc2)C[C@@]2(C(=O)OC)C1=C[C@H](C(C)(C)C)O[C@@H]2C` was run?
A: 1.82%

Q: Which inhibition does the source give for `COc1ccc(NC(=O)CSc2nc(N)c(-c3ccccc3)c(=O)[nH]2)cc1` here?
A: 5.45%

Q: Which inhibition does the source give for `COC(=O)c1ccc(CN2C(=O)[C@]3(OCCC=C[C@H]3C)c3c(Br)cccc32)cc1` here?
A: 13.2%

Q: With `O=C(CCc1ccccc1)Nc1nn[nH]n1` as the compound, how does the inhibition read?
A: 11.2%

Q: How did the inhibition turn out when `COc1ccc(C(CNC(=O)c2cccc(S(=O)(=O)Nc3ccccc3Cl)c2)N2CCOCC2)cc1` (configuration not stated) was run?
A: 27% (active)

Q: How did the inhibition turn out when `C=CCN1C(=O)N(Cc2ccccc2)c2ccccc2S1(=O)=O` was run?
A: -1.51%

Q: With `COc1cccc(CNc2nc(C(F)(F)F)nc3ccccc23)c1` as the compound, how does the inhibition read?
A: 27.8% (active)

Q: For `COC(=O)C1=C(C)N(Cc2ccc(F)cc2)C(=S)NC1c1cccc(Cl)c1` (configuration not stated), which inhibition is on record?
A: 0.22%

Q: For `O=C(C(=O)N1CCC(CNS(=O)(=O)Cc2ccccc2)CC1)c1cc2ccccc2o1`, which inhibition is on record?
A: 10.3%

Q: `O=C(Nc1cccc(-c2nc3ccccc3[nH]2)c1)c1ccc(C(=O)Nc2cccc(-c3nc4ccccc4[nH]3)c2)cc1` was tested. Which inhibition did it give?
A: 47.5% (active)

Q: With `Cc1cccc(OCC(O)CN2CCN(S(=O)(=O)c3ccc(C)cc3C)CC2)c1` (configuration not stated) as the compound, how does the inhibition read?
A: 10.2%

Q: `CCO[C@@H]1OC(C(N)=O)=C[C@H](c2ccc(Br)cc2)[C@H]1CCCO` was tested. Which inhibition did it give?
A: 37% (active)

Q: `CC(C)c1ccc(/C=C/C(=O)NCCCN2CCOCC2)cc1` was tested. Which inhibition did it give?
A: -5.51%

Q: How did the inhibition turn out when `C[C@H]1[C@H](c2ccccc2)Oc2cc(Br)ccc2S(=O)(=O)N1Cc1cccc(F)c1` was run?
A: -1.97%

Q: Which inhibition does the source give for `COC(=O)Cc1nnn2c1[C@H](C)[C@H](c1ccccc1[N+](=O)[O-])OCC2` here?
A: 4.46%

Q: Which inhibition does the source give for `O=C(NCc1ccccc1)[C@H]1CCCN1C(=O)[C@@H]1CCCN1C(=O)c1ccc(Cl)cc1Cl` here?
A: 11.1%

Q: For `CCOC(=O)/C=C/c1ccccc1O`, which inhibition is on record?
A: 1.41%

Q: How did the inhibition turn out when `C=CC[C@]12C[C@@]3(O[C@H](c4ccc(C(F)(F)F)cc4)N=C3C[C@H](c3ccc(OC)cc3)[C@H]1C)N(C1CCN(Cc3ccccc3)CC1)C2=O` was run?
A: 4.67%

Q: For `Cc1nnc(SCCCn2c(N3CCCCC3)nc3c2c(=O)[nH]c(=O)n3C)s1`, which inhibition is on record?
A: -8.33%

Q: Which inhibition does the source give for `CCOC(=O)c1ccc(NC(=O)c2c(N)n(C)c(=O)[nH]c2=O)cc1` here?
A: 11%

Q: Which inhibition does the source give for `O=C(NS(=O)(=O)c1cccs1)[C@H]1O[C@@H](n2ccc(=O)[nH]c2=O)[C@H](O)[C@@H]1O` here?
A: 1.8%

Q: How did the inhibition turn out when `COc1ccc(CCNC(=O)CCC(=O)NC2CCCCC2)cc1OC` was run?
A: 9.15%

Q: With `COc1ccccc1CCn1cnc(-c2ccccc2)c1C(C)C` as the compound, how does the inhibition read?
A: 2.03%

Q: `CC(C)CNc1cccc2c1S(=O)(=O)N[C@H](C)CO2` was tested. Which inhibition did it give?
A: 1.59%

Q: Which inhibition does the source give for `COc1ccc(C(O)c2nc(-c3ccc(OC)nc3)cs2)cc1` (configuration not stated) here?
A: 6.07%

Q: `CCN(CC)c1ccc(NC(=O)CN2CCN(c3ccccn3)CC2)cc1` was tested. Which inhibition did it give?
A: 45.5% (active)

Q: For `CC(C)(C)C(c1nc2ccccc2[nH]1)n1c(Cc2csc3ccccc23)nc2ccccc21` (configuration not stated), which inhibition is on record?
A: 0.81%

Q: Which inhibition does the source give for `COc1ccc(C)cc1NC(=O)CSc1ccc(Cl)cc1` here?
A: -5.43%

Q: How did the inhibition turn out when `Nc1ccn([C@@H]2O[C@H](C(=O)N[C@H]3CCCCNC3=O)[C@@H](O)[C@H]2O)c(=O)n1` was run?
A: -7.26%

Q: How did the inhibition turn out when `COC(=O)[C@]12C[C@H](CC(=O)NCCc3ccccc3OC)C(=O)N(Cc3ccccc3)C1=C[C@H](C(C)C)O[C@@H]2C1CC1` was run?
A: -5.59%

Q: How did the inhibition turn out when `COC(=O)c1c(-c2ccc(OC)cc2)c2c(c3c4cc(OC)ccc4n(S(=O)(=O)c4ccc(F)cc4)c13)C(=O)N(C)C2` was run?
A: -3.49%

— PubChem BioAssay AID651572 (The Scripps Research Institute Molecular Screening Center, 2012)
